Activity calls are given as the source filed them.
Columns and labels:
Mus musculus [1] = assay: Anticonvulsant activity in mouse assessed as protection against maximal electroshock-induced seizures at 100 mg/kg, ip measured after 4 hrs; assay type: functional, organism-based; parameters: dose 100 mg/kg
Method in brief: (§1)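 Phase-I MES screen in KunMing mice, 18–22 g. Compounds dissolved in DMSO and given i.p. at 30, 100 or 300 mg/kg. The MES test followed the NIH ADD protocol and was read at 0.5 h and 4 h after dosing. Six mice per group, scored as number protected/number tested.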

Mus musculus [2] = assay: Anticonvulsant activity in mouse assessed as protection against maximal electroshock-induced seizures at 100 mg/kg, ip measured after 0.5 hrs; assay type: functional, organism-based; parameters: dose 100 mg/kg; method in brief: as §1
Mus musculus [3] = organism: Mus musculus; assay: Protective index, ratio of TD50 for mouse by rotarod test to ED50 for mouse by MES test; assay type: functional
Mus musculus [4] = assay: Anticonvulsant activity in mouse assessed as protection against maximal electroshock-induced seizures at 10 mg/kg, ip measured after 4 hrs; assay type: functional, organism-based; parameters: dose 10 mg/kg
Mus musculus [5] = assay: Anticonvulsant activity in mouse assessed as protection against maximal electroshock-induced seizures at 300 mg/kg, ip measured after 4 hrs; assay type: functional, organism-based; parameters: dose 300 mg/kg; method in brief: as §1
[6] = Neurotoxicity in ip dosed mouse assessed as time spent on rotarod by rotarod test; assay type: toxicity, organism-based; settings: in vivo
Method in brief: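 Rotarod neurotoxicity in KunMing mice, 18–22 g, compounds in DMSO given i.p. Mice were pretrained on a 3.2 cm diameter rod at 10 rpm. Toxicity was defined as failure to stay on the rod for at least 1 min in each trial.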

Mus musculus [7] = assay: Anticonvulsant activity in ip dosed mouse assessed as protection against maximal electroshock-induced seizures; assay type: functional
Method in brief: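 KunMing mice, 18–22 g, compounds in DMSO, given i.p. at a range of doses, groups of 10. MES test per NIH ADD program. Read-out was seizure protection, with at least three points in the 10–90% range.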

Mus musculus [8] = assay: Anticonvulsant activity in mouse assessed as protection against maximal electroshock-induced seizures at 30 mg/kg, ip measured after 4 hrs; assay type: functional, organism-based; parameters: dose 30 mg/kg; method in brief: as §1
Mus musculus [9] = assay: Anticonvulsant activity in mouse assessed as bicuculline-induced death at 30 mg/kg, ip administered 30 mins before bicuculline challenge measured after 0.5 hrs; assay type: functional; settings: route intraperitoneal
Method in brief: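 Groups of 10 KunMing mice (18–22 g) were dosed i.p. with compound in DMSO. After 30 min they received bicuculline, 2.7 mg/kg s.c., injected within 15–45 min of preparation because of its instability. Mice were isolated and watched for at least 30 min, and clonic seizures, tonic seizures and lethality were recorded.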

Mus musculus [10] = assay: Anticonvulsant activity in mouse assessed as isoniazid-induced tonic seizures at 30 mg/kg, ip administered 30 mins before isoniazid challenge measured after 1 hr; assay type: functional; settings: route intraperitoneal
Mus musculus [11] = assay: Anticonvulsant activity in mouse assessed as 3-mercaptopropionic acid-induced tonic seizures at 30 mg/kg, ip administered 30 mins before 3-mercaptopropionic acid challenge measured after 0.5 hrs; assay type: functional; settings: route intraperitoneal
Method in brief: (§2)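 KunMing mice (18–22 g) in groups of 10 received the test agent, dissolved in DMSO, i.p. 30 min before challenge. The challenge was 3-mercaptopropionic acid, 60 mg/kg in saline, given s.c. Mice were then held in individual cages and observed for 0.5 h for seizures and death.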

Mus musculus [12] = assay: Anticonvulsant activity in mouse assessed as pentylenetetrazole-induced clonic seizures at 30 mg/kg, ip administered 30 mins before pentylenetetrazole challenge measured after 0.5 hrs; assay type: functional; settings: route intraperitoneal
Mus musculus [13] = assay: Anticonvulsant activity in mouse assessed as bicuculline-induced clonic seizures at 30 mg/kg, ip administered 30 mins before bicuculline challenge measured after 0.5 hrs; assay type: functional; settings: route intraperitoneal
Method in brief: (§3)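 Bicuculline 2.7 mg/kg sc, injected 15–45 min after preparation, given 30 min after 30 mg/kg i.p. test compound. Mice, 10 per group, were isolated and watched for at least 30 min for clonic and tonic seizures and lethality.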

Mus musculus [14] = assay: Anticonvulsant activity in mouse assessed as thiosemicarbazide-induced tonic seizures at 30 mg/kg, ip administered 30 mins before thiosemicarbazide challenge measured after 2.5 hrs; assay type: functional; settings: route intraperitoneal
Method in brief: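 Mice (KunMing, 18–22 g, n = 10 per group) were pretreated i.p. with compound in DMSO. After 30 min, thiosemicarbazide was given at 50 mg/kg i.p. Animals were caged individually and observed for 2.5 h, and the number of clonic seizures, tonic seizures and deaths was recorded.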

Mus musculus [15] = assay: Anticonvulsant activity in mouse assessed as bicuculline-induced tonic seizures at 30 mg/kg, ip administered 30 mins before bicuculline challenge measured after 0.5 hrs; assay type: functional; settings: route intraperitoneal; method in brief: as §3
Mus musculus [16] = assay: Anticonvulsant activity in mouse assessed as 3-mercaptopropionic acid-induced clonic seizures at 30 mg/kg, ip administered 30 mins before 3-mercaptopropionic acid challenge measured after 0.5 hrs; assay type: functional; settings: route intraperitoneal
Method in brief: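 Mice, 10 per group, dosed i.p. with 30 mg/kg. 30 min later they received 3-mercaptopropionic acid 60 mg/kg sc in saline. Each mouse was observed alone for 0.5 h for seizures.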

Mus musculus [17] = assay: Anticonvulsant activity in mouse assessed as pentylenetetrazole-induced tonic seizures at 30 mg/kg, ip administered 30 mins before pentylenetetrazole challenge measured after 0.5 hrs; assay type: functional; settings: route intraperitoneal
Mus musculus [18] = assay: Anticonvulsant activity in mouse assessed as isoniazid-induced clonic seizures at 30 mg/kg, ip administered 30 mins before isoniazid challenge measured after 1 hr; assay type: functional; settings: route intraperitoneal
Mus musculus [19] = assay: Anticonvulsant activity in mouse assessed as thiosemicarbazide-induced clonic seizures at 30 mg/kg, ip administered 30 mins before thiosemicarbazide challenge measured after 2.5 hrs; assay type: functional; settings: route intraperitoneal
Method in brief: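 Thiosemicarbazide challenge, 50 mg/kg i.p., given 30 min after 30 mg/kg i.p. test compound. Mice, 10 per group, were caged individually and observed for 2.5 h. Clonic and tonic seizures and lethality were recorded.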

Mus musculus [20] = assay: Anticonvulsant activity in mouse assessed as protection against maximal electroshock-induced seizures at 10 mg/kg, ip measured after 0.5 hrs; assay type: functional, organism-based; parameters: dose 10 mg/kg
Mus musculus [21] = assay: Anticonvulsant activity in mouse assessed as protection against maximal electroshock-induced seizures at 30 mg/kg, ip measured after 0.5 hrs; assay type: functional, organism-based; parameters: dose 30 mg/kg; method in brief: as §1
Mus musculus [22] = assay: Anticonvulsant activity in mouse assessed as 3-mercaptopropionic acid-induced death at 30 mg/kg, ip administered 30 mins before 3-mercaptopropionic acid challenge measured after 0.5 hrs; assay type: functional; settings: route intraperitoneal; method in brief: as §2

Row | SMILES | Activity (Mus musculus [1]) | Activity (Mus musculus [2]) | PI (Mus musculus [3]) | Activity (Mus musculus [4]) | Activity (Mus musculus [5]) | TD50 [6] [mg/kg] | ED50 (Mus musculus [7]) [mg/kg] | Activity (Mus musculus [8]) | also measured
1 | CCCOc1ccc2c(c1)-c1nncn1CCO2 | inactive | Active | 2.9 | inactive | inactive | 54.8 | 19 | inactive | –
2 | COc1ccc2c(c1)-c1nncn1CCO2 | inactive | – | – | inactive | inactive | – | > 100 | inactive | –
3 | NC(=O)N1c2ccccc2C=Cc2ccccc21 [CARBAMAZEPINE] | – | – | 6.4 | – | – | – | – | – | Activity (Mus musculus [9]): 20%; Activity (Mus musculus [10]): 0%; Activity (Mus musculus [11]): 0%; Activity (Mus musculus [12]): 100%; Activity (Mus musculus [13]): 100%; Activity (Mus musculus [14]): 0%; Activity (Mus musculus [15]): 0%; Activity (Mus musculus [16]): 100%; Activity (Mus musculus [17]): 0%; Activity (Mus musculus [18]): 60%; Activity (Mus musculus [19]): 100%
4 | CCCCCOc1ccc2c(c1)-c1nncn1CCO2 | inactive | Active | 3.8 | inactive | inactive | 60 | 15.8 | inactive | Activity (Mus musculus [20]): Active
5 | CCCCCCOc1ccc2c(c1)-c1nncn1CCO2 | inactive | Active | 6 | inactive | inactive | 60 | 10 | inactive | Activity (Mus musculus [20]): Active
6 | CCCCCCCOc1ccc2c(c1)-c1nncn1CCO2 | inactive | Active | 9.5 | inactive | inactive | 65.7 | 6.9 | inactive | Activity (Mus musculus [20]): Active; Activity (Mus musculus [21]): Active; Activity (Mus musculus [10]): 0%; Activity (Mus musculus [11]): 0%; Activity (Mus musculus [12]): 80%; Activity (Mus musculus [13]): 100%; Activity (Mus musculus [14]): 30%; Activity (Mus musculus [22]): 20%; Activity (Mus musculus [15]): 0%; Activity (Mus musculus [16]): 100%; Activity (Mus musculus [17]): 0%; Activity (Mus musculus [18]): 0%; Activity (Mus musculus [19]): 100%
7 | CCCCOc1ccc2c(c1)-c1nncn1CCO2 | inactive | Active | 4.2 | inactive | inactive | 45.6 | 11 | inactive | Activity (Mus musculus [20]): Active
8 | Clc1cccc(COc2ccc3c(c2)-c2nncn2CCO3)c1 | inactive | Active | 1.5 | inactive | inactive | 127 | 82.2 | inactive | –
9 | Clc1ccc(COc2ccc3c(c2)-c2nncn2CCO3)cc1 | inactive | Active | 1.8 | inactive | inactive | 110 | 60 | inactive | –
10 | COc1ccc(COc2ccc3c(c2)-c2nncn2CCO3)cc1 | inactive | Active | – | inactive | inactive | – | > 100 | inactive | –
11 | Brc1ccccc1COc1ccc2c(c1)-c1nncn1CCO2 | inactive | Active | 2.6 | inactive | inactive | 110 | 41.7 | inactive | –
12 | Brc1ccc(COc2ccc3c(c2)-c2nncn2CCO3)cc1 | inactive | Active | – | inactive | inactive | – | > 100 | inactive | –
13 | Fc1ccc(COc2ccc3c(c2)-c2nncn2CCO3)cc1 | inactive | Active | 2.3 | inactive | inactive | 63.4 | 27.4 | inactive | –
14 | Clc1ccccc1COc1ccc2c(c1)-c1nncn1CCO2 | inactive | Active | 2.4 | inactive | inactive | 91.3 | 38.3 | inactive | –
15 | CCOc1ccc2c(c1)-c1nncn1CCO2 | inactive | Active | – | inactive | inactive | – | > 100 | inactive | –
16 | Brc1cccc(COc2ccc3c(c2)-c2nncn2CCO3)c1 | inactive | Active | 3.6 | inactive | inactive | 91.3 | 25 | inactive | –
17 | c1ccc(COc2ccc3c(c2)-c2nncn2CCO3)cc1 | inactive | Active | 4.6 | inactive | inactive | 76 | 16.4 | inactive | Activity (Mus musculus [21]): Active
18 | Fc1cccc(COc2ccc3c(c2)-c2nncn2CCO3)c1 | inactive | Active | 3.2 | inactive | inactive | 76 | 23.7 | inactive | –
19 | CCCCCCCCOc1ccc2c(c1)-c1nncn1CCO2 | inactive | Active | 5.8 | inactive | inactive | 63.4 | 11 | inactive | Activity (Mus musculus [20]): Active
20 | Cc1ccc(COc2ccc3c(c2)-c2nncn2CCO3)cc1 | inactive | Active | – | inactive | inactive | – | > 100 | inactive | –
21 | Fc1ccccc1COc1ccc2c(c1)-c1nncn1CCO2 | inactive | Active | 5.1 | inactive | inactive | 91.3 | 18 | inactive | Activity (Mus musculus [21]): Active

Source: ChEMBL document CHEMBL1177876, “Design and synthesis of 10-alkoxy-5, 6-dihydro-triazolo[4,3-d]benzo[f][1,4]oxazepine derivatives with anticonvulsant activity” (Eur J Med Chem, 2010)
